{"source": "paper PMC10238757", "about": "(Pharmacology Research & Perspectives, 2023)", "key": {"dogs": {"test_system": "dogs", "assay": "Dose ranging and good laboratory practice toxicology studies in dogs", "format": "in vivo"}, "healthy participants": {"test_system": "healthy participants", "assay": "Safety pooled across study parts", "format": "in vivo, human", "method_in_brief": "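AEs in healthy participants given oral test compound or placebo, recorded with grade and relation to treatment. Laboratory analyses, clinical parameters and suicidality were also monitored. Observation ran 360 h after dosing. Summaries were descriptive, with no formal statistics; parts 1–2 blinded and placebo-controlled, part 3 open-label.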"}, "[1]": {"assay": "Relative bioavailability and food effect", "format": "in vivo, human", "conditions": "100 mg; for Tmax: human, plasma, oral, Median t max", "method_in_brief": "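Open-label, single-dose, 3-period cross-over; 17 healthy participants; washout ≥24 days. Each received 100 mg oral as PiB fed, tablet fed or tablet fasted. Overnight fast ≥9.5 h before and ≥4 h after dosing; fed arms got a moderate-fat meal 25 min pre-dose. Non-compartmental PK. Log_e PK parameters fitted by mixed-effect models (fed/fasted, tablet/PiB fixed; participant random). Back-transformed 90% CIs for AUC_0‐24, AUC_0‐∞, Cmax.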"}, "Multiple ascending dose": {"assay": "Multiple ascending dose", "format": "in vivo, human", "conditions": "for half-life / AUC(0-t) / Cmax / concentration at 24 h / Tmax / concentration at 168 h: human, plasma, oral; for Cmax: C max; for Cmax / concentration at 24 h / concentration at 168 h: ng/mL GM (%CVb); for concentration at 24 h / concentration at 168 h: C trough; for Tmax: t max, h median (range)", "method_in_brief": "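Healthy participants, double-blind and placebo-controlled, cohorts of 10 randomized 7:3. Oral doses after a moderate-fat meal: 25–100 mg QD for 14 days (18 days at top dose), or 500 mg QW ×3. Trough taken pre-dose at end of interval (24 h QD, 168 h QW). Plasma followed to 360 h; LLOQ 10 ng/mL. Non-compartmental PK; accumulation ratios Day 14, 15 or 18 vs Day 1; geometric means with CVb.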"}, "Single ascending dose": {"assay": "Single ascending dose", "format": "in vivo, human", "method_in_brief": "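Healthy participants, double-blind cross-over between 2 cohorts of 9, randomized 6:3 drug:placebo each period. Single oral doses of 10–800 mg right after a moderate-fat breakfast (600 calories, 30% fat). Plasma sampled to 360 h (protocol first set 96 h); LLOQ 10 ng/mL. Non-compartmental analysis; dose proportionality by power model.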"}}}
{"smiles": "C=C(C)[C@@H]1CC[C@]2(NCCN3CCS(=O)(=O)CC3)CC[C@]3(C)[C@H](CC[C@@H]4[C@@]5(C)CC=C(C6=CC[C@@](COc7ncccc7C#N)(C(=O)O)CC6)C(C)(C)[C@@H]5CC[C@]43C)[C@@H]12", "note": "[GSK'937]", "values": [{"measurement": "lowest observed adverse effect level", "setting": "dogs", "result": 3, "unit": "mg/kg"}, {"measurement": "severity of all AEs in participants receiving GSK'937", "setting": "healthy participants; all study parts", "result": "grade 1 or 2"}, {"measurement": "dry skin among AEs attributable to GSK'937", "setting": "healthy participants; parts 1 and 2, 1/17", "result": 6, "unit": "%"}, {"measurement": "headache among AEs attributable to GSK'937", "setting": "healthy participants; parts 1 and 2, 2/17", "result": 12, "unit": "%"}, {"measurement": "Gastrointestinal disorders among GSK'937 recipients", "setting": "healthy participants; parts 1 and 2, 13/64", "result": 20, "unit": "%"}, {"measurement": "GI disorders among AEs attributable to GSK'937", "setting": "healthy participants; parts 1 and 2, 14/17", "result": 82, "unit": "%"}, {"measurement": "increase in C max, tablet versus PiB", "setting": "[1]; fed", "result": "approximately 37%"}, {"measurement": "increase in bioavailability by AUC0-24, tablet versus PiB", "setting": "[1]; fed", "result": 38, "unit": "%"}, {"measurement": "increase in bioavailability by AUC0-∞, tablet versus PiB", "setting": "[1]; fed", "result": 35, "unit": "%"}, {"measurement": "Tmax", "setting": "[1]; 100 mg PiB fed", "result": 9, "unit": "h"}, {"measurement": "Tmax", "setting": "[1]; 100 mg tablet fasted", "result": 6, "unit": "h"}, {"measurement": "Tmax", "setting": "[1]; both tablet and PiB formulations under fed conditions", "result": "8 to 9", "unit": "h"}, {"measurement": "exposure in fed versus fasted states", "setting": "[1]; tablet", "result": "> 2", "unit": "fold"}, {"measurement": "Accumulation ratio of C trough GM (%CVb)", "setting": "Multiple ascending dose; 25 mg QD, Day 14/Day 1", "result": "6.58 (31.4)"}, {"measurement": "Accumulation ratio of C trough GM (%CVb)", "setting": "Multiple ascending dose; 50 mg QD, Day 14/Day 1", "result": "5.25 (35.7)"}, {"measurement": "Accumulation ratio of C trough GM (%CVb)", "setting": "Multiple ascending dose; 100 mg QD, Day 18/Day 1", "result": "9.39 (72.5)"}, {"measurement": "accumulation in exposure following repeat dosing", "setting": "Multiple ascending dose; 500 mg QW (weekly)", "result": "~ 1.7 fold"}, {"measurement": "Accumulation ratio of AUC0-t GM (%CVb)", "setting": "Multiple ascending dose; 500 mg QW, Day 15/Day 1", "result": "1.76 (27.0)"}, {"measurement": "Accumulation ratio of C max GM (%CVb)", "setting": "Multiple ascending dose; 500 mg QW, Day 15/Day 1", "result": "1.68 (26.9)"}, {"measurement": "Accumulation ratio of C trough GM (%CVb)", "setting": "Multiple ascending dose; 500 mg QW, Day 15/Day 1", "result": "1.82 (33.8)"}, {"measurement": "time after final dose at which still detectable", "setting": "Multiple ascending dose; all part 2 participants", "result": 360, "unit": "h"}, {"measurement": "half-life", "setting": "Multiple ascending dose", "result": "72.2 to 85.8", "unit": "h"}, {"measurement": "AUC(0-t)", "setting": "Multiple ascending dose; 25 mg", "result": 1.89, "unit": "µg·h/mL"}, {"measurement": "half-life", "setting": "Multiple ascending dose; 25 mg", "result": 85.8, "unit": "h"}, {"measurement": "Cmax", "setting": "Multiple ascending dose; 25 mg, 25 mg QD, Day 1", "result": 0.132, "unit": "µg/mL"}, {"measurement": "Cmax", "setting": "Multiple ascending dose; 25 mg, 25 mg QD, Day 14", "result": 0.766, "unit": "µg/mL"}, {"measurement": "concentration at 24 h", "setting": "Multiple ascending dose; 25 mg, 25 mg QD, Day 1, 24 h", "result": 0.0893, "unit": "µg/mL"}, {"measurement": "concentration at 24 h", "setting": "Multiple ascending dose; 25 mg, 25 mg QD, Day 14, 24 h", "result": 0.588, "unit": "µg/mL"}, {"measurement": "Tmax", "setting": "Multiple ascending dose; 25 mg, 25 mg QD, Day 1", "result": 9, "unit": "h"}, {"measurement": "Tmax", "setting": "Multiple ascending dose; 25 mg, 25 mg QD, Day 14", "result": 6.95, "unit": "h"}, {"measurement": "AUC(0-t)", "setting": "Multiple ascending dose; 50 mg", "result": 3.56, "unit": "µg·h/mL"}, {"measurement": "half-life", "setting": "Multiple ascending dose; 50 mg", "result": 72.2, "unit": "h"}, {"measurement": "Cmax", "setting": "Multiple ascending dose; 50 mg, 50 mg QD, Day 1", "result": 0.232, "unit": "µg/mL"}, {"measurement": "Cmax", "setting": "Multiple ascending dose; 50 mg, 50 mg QD, Day 14", "result": 1.15, "unit": "µg/mL"}, {"measurement": "concentration at 24 h", "setting": "Multiple ascending dose; 50 mg, 50 mg QD, Day 1, 24 h", "result": 0.189, "unit": "µg/mL"}, {"measurement": "concentration at 24 h", "setting": "Multiple ascending dose; 50 mg, 50 mg QD, Day 14, 24 h", "result": 0.99, "unit": "µg/mL"}, {"measurement": "Tmax", "setting": "Multiple ascending dose; 50 mg, 50 mg QD, Day 1", "result": 8, "unit": "h"}, {"measurement": "Tmax", "setting": "Multiple ascending dose; 50 mg, 50 mg QD, Day 14", "result": 7.03, "unit": "h"}, {"measurement": "AUC(0-t)", "setting": "Multiple ascending dose; 100 mg", "result": 5.89, "unit": "µg·h/mL"}, {"measurement": "half-life", "setting": "Multiple ascending dose; 100 mg", "result": 78.5, "unit": "h"}, {"measurement": "Cmax", "setting": "Multiple ascending dose; 100 mg, 100 mg QD, Day 1", "result": 0.375, "unit": "µg/mL"}, {"measurement": "Cmax", "setting": "Multiple ascending dose; 100 mg, 100 mg QD, Day 14", "result": 2.68, "unit": "µg/mL"}, {"measurement": "Cmax", "setting": "Multiple ascending dose; 100 mg, 100 mg QD, Day 18", "result": 2.75, "unit": "µg/mL"}, {"measurement": "concentration at 24 h", "setting": "Multiple ascending dose; 100 mg, 100 mg QD, Day 1, 24 h", "result": 0.272, "unit": "µg/mL"}, {"measurement": "concentration at 24 h", "setting": "Multiple ascending dose; 100 mg, 100 mg QD, Day 14, 24 h", "result": 2.42, "unit": "µg/mL"}, {"measurement": "concentration at 24 h", "setting": "Multiple ascending dose; 100 mg, 100 mg QD, Day 18, 24 h", "result": 2.46, "unit": "µg/mL"}, {"measurement": "Tmax", "setting": "Multiple ascending dose; 100 mg, 100 mg QD, Day 1", "result": 9, "unit": "h"}, {"measurement": "Tmax", "setting": "Multiple ascending dose; 100 mg, 100 mg QD, Day 14", "result": 7.49, "unit": "h"}, {"measurement": "Tmax", "setting": "Multiple ascending dose; 100 mg, 100 mg QD, Day 18", "result": 9.01, "unit": "h"}, {"measurement": "half-life", "setting": "Multiple ascending dose; 500 mg", "result": 74.5, "unit": "h"}, {"measurement": "Cmax", "setting": "Multiple ascending dose; 500 mg, 500 mg QW, Day 1", "result": 1.11, "unit": "µg/mL"}, {"measurement": "Cmax", "setting": "Multiple ascending dose; 500 mg, 500 mg QW, Day 8", "result": 2.32, "unit": "µg/mL"}, {"measurement": "Cmax", "setting": "Multiple ascending dose; 500 mg, 500 mg QW, Day 15", "result": 1.86, "unit": "µg/mL"}, {"measurement": "concentration at 168 h", "setting": "Multiple ascending dose; 500 mg, 500 mg QW, Day 1, 168 h", "result": 0.251, "unit": "µg/mL"}, {"measurement": "concentration at 168 h", "setting": "Multiple ascending dose; 500 mg, 500 mg QW, Day 8, 168 h", "result": 0.498, "unit": "µg/mL"}, {"measurement": "concentration at 168 h", "setting": "Multiple ascending dose; 500 mg, 500 mg QW, Day 15, 168 h", "result": 0.455, "unit": "µg/mL"}, {"measurement": "Tmax", "setting": "Multiple ascending dose; 500 mg, 500 mg QW, Day 1", "result": 9.88, "unit": "h"}, {"measurement": "Tmax", "setting": "Multiple ascending dose; 500 mg, 500 mg QW, Day 8", "result": 10, "unit": "h"}, {"measurement": "Tmax", "setting": "Multiple ascending dose; 500 mg, 500 mg QW, Day 15", "result": 10, "unit": "h"}, {"measurement": "t max, h median (range)", "setting": "Single ascending dose; SAD 800 mg", "result": "18.08 (12.1–24.1) h"}, {"measurement": "time up to which concentrations were quantifiable", "setting": "Single ascending dose; after the 10-mg dose", "result": "up to 96 h"}, {"measurement": "time up to which concentrations were quantifiable", "setting": "Single ascending dose; after the 30-mg dose, 5 of 6 participants", "result": "≤ 264", "unit": "h"}, {"measurement": "time up to which concentrations were quantifiable", "setting": "Single ascending dose; all other doses except 1 individual in the 80-mg cohort", "result": "≤ 360", "unit": "h"}, {"measurement": "AUC(0-t)", "setting": "Single ascending dose; human, plasma, oral, 10 mg", "result": 2.49, "unit": "µg·h/mL"}, {"measurement": "Cmax", "setting": "Single ascending dose; human, plasma, oral, 10 mg", "result": 0.0392, "unit": "µg/mL"}, {"measurement": "Tmax", "setting": "Single ascending dose; human, plasma, oral, 10 mg, t max, h median (range), SAD 10 mg", "result": 6.98, "unit": "h"}]}
